Laboratory results published in PMC6044948 (ACS Omega, 2017).
In brackets after ≈: the same amount, converted by molar mass.

Assays:
Hela cells = test: In vitro cytotoxicity against cancer cells, CCK-8 assay; type: cell-based; conditions: Homo sapiens, 24 h
How it was run: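 HeLa cells seeded at 4 × 10^3/well and cultured 12 h, then given fresh medium with free test compound, pillararene host alone, or host-loaded test compound for 24 h. Drug range 5 × 10–4–5 × 101 μM; host alone 5 × 10–3–5 × 102 μM. CCK-8 added for 3 h, OD read at 450 nm. Viability was set relative to a medium-only control (100%). IC50 is the concentration giving 50% viability. Mean ± SD, n = 6; Student's t test.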

[1] = Intrinsic solubility of CPT/HCPT; type: physicochemical; conditions: PBS (CPT); NaD2PO4 buffer (HCPT), aqueous buffer, thermodynamic from solid
How it was run: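 Excess solid stirred at room temperature, then undissolved material removed by centrifugation. In PBS: stirred 6 h; supernatant quantified by UV–vis against an absorbance standard curve. In NaD2PO4 (10 mM, pD 7.4): stirred 3 h; supernatant quantified by 1H NMR integration against a known concentration of 1,3,5-benzenetricarboxylic acid as internal reference.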

[2] = Solubility enhancement assay with WP6; type: physicochemical; conditions: for solubility at 3 h: NaD2PO4 buffer with WP6, pH 7.4; for solubility enhancement in the presence of WP6: versus intrinsic solubility
How it was run: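 Excess solid test compound stirred 3 h at room temperature in NaD2PO4 (10 mM, pD 7.4) containing a known concentration of pillararene host. Undissolved drug removed by centrifugation. Supernatant drug quantified by 1H NMR integration against subsequently added 1,3,5-benzenetricarboxylic acid as internal reference. Each point in triplicate; phase solubility diagrams plotted; enhancement taken relative to intrinsic solubility.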

SMILES | IC50 (Hela cells) | solubility [1] | solubility at 3 h [2] | solubility enhancement in the presence of WP6 [2]
CC[C@@]1(O)C(=O)OCc2c1cc1n(c2=O)Cc2cc3cc(O)ccc3nc2-1 [HCPT, 10-hydroxycamptothecin] | 1300 nM | 29 µM (≈ 10.6 µg/mL) | > 1000 µM | 40 times
CC[C@@]1(O)C(=O)OCc2c1cc1n(c2=O)Cc2cc3ccccc3nc2-1 [CPT, 20-(S)-camptothecin] | 800 nM | 5 µM (≈ 1.74 µg/mL) | > 1000 µM | 380 times
